Screening results: PubChem, The Scripps Research Institute Molecular Screening Center
M5 antag: human M5 muscarinic receptor antagonists, primary screen, CHO cells, Fluo-8 calcium fluorescence; Muscarinic acetylcholine receptor M5 (Homo sapiens), P08912; CHO-hM5 cells, ACh EC80; inhibition, % at 3 µM; hit rate 0.59% among 360,000;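 active = inhibition above a per-plate cutoff, the mean of that plate's test compounds plus 3 SD, cut at about 27% in these data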;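 note: 0% = acetylcholine EC80 with DMSO and 100% = DMSO without agonist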
M4 ag: human M4 muscarinic receptor agonists, primary screen, CHO-K1 cells, Fluo-8 calcium fluorescence | Muscarinic acetylcholine receptor M4 (Homo sapiens), P08173 | CHO-K1 hM4/Gqi5; vehicle 0%, full acetylcholine response 100% | activation, % at 3 µM | hit rate 0.14% among 360,000 | AID 624127, 2012;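 active = activation above the run mean over all test wells plus 3 SD, cut at about 32% in these data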;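 note: peak over basal fluorescence ratio per well then scaled between controls; 0% = DMSO wells and 100% = acetylcholine at EC100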
Target sequence (P08173 whole entry, looked up): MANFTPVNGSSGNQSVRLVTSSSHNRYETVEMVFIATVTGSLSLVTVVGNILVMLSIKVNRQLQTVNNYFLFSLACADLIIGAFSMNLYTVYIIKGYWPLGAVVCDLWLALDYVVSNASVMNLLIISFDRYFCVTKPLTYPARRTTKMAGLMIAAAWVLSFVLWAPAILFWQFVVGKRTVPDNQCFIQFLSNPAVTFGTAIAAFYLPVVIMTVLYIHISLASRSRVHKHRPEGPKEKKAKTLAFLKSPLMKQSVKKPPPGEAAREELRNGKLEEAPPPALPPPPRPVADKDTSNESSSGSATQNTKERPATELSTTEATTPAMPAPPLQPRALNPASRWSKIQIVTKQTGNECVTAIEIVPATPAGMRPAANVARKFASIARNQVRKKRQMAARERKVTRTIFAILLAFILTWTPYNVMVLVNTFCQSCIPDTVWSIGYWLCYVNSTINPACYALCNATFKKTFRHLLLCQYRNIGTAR
CHRM4 antagonist: human M4 muscarinic receptor antagonists, primary screen, CHO cells, Fluo-8 calcium fluorescence; AID 624125, 2012; hit rate 0.73% among 360,000; Muscarinic acetylcholine receptor M4 (Homo sapiens), P08173; inhibition, % at 3 µM; CHO-hM4 cells, ACh EC80;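 active = inhibition above its plate's cutoff, the mean inhibition of sample wells plus 3 SD, cut at about 27% in these data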;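 note: 0% = acetylcholine EC80 with DMSO and 100% = DMSO without agonist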
CHRM5 agonist: human M5 muscarinic receptor agonists, primary screen, CHO-K1 cells, Fluo-8 calcium fluorescence | CHO-K1 hM5 cells; 0% DMSO wells, 100% maximal acetylcholine response | activation, % at 3 µM | hit rate 0.19% among 360,000;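 active = activation above the run's mean over test compounds plus 3 SD, cut at about 23% in these data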;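 note: signal is peak over basal fluorescence ratio across the kinetic read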
M5 PAM: human M5 muscarinic receptor positive allosteric modulators, primary screen, CHO-K1 cells, Fluo-8 calcium fluorescence; Muscarinic acetylcholine receptor M5 (Homo sapiens), P08912; CHO-K1 hM5, ACh EC20 PAM; 0% = ACh EC20, 100% = ACh EC100; activation, % at 3 µM; hit rate 0.3% among 360,000; AID 624038, 2012;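 active = activation above the run cutoff, the mean activation of all test compounds plus 3 SD, cut at about 18% in these data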
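Assay system: CHO-K1 hM5 cells. Also added: acetylcholine at EC20 concentration, added after compound. Dosing: 3 µM, single dose. Times: compound preincubation 140 s before EC20 acetylcholine addition. Signal: Fluo-8 calcium fluorescence. Measure: % activation relative to EC20 and EC100 ACh responses. Repeats: singlicate, one well per test compound.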
CHRM4 PAM: human M4 muscarinic receptor positive allosteric modulators, primary screen, CHO-K1 cells, Fluo-8 calcium fluorescence; Muscarinic acetylcholine receptor M4 (Homo sapiens), P08173; CHO-K1 hM4/Gqi5, ACh EC20; 0% = ACh EC20, 100% = maximal ACh; activation, % at 3 µM; hit rate 0.4% among 360,000; AID 624126, 2012;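 active = activation above its plate's cutoff, the mean activation of sample wells plus 3 SD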
* marks the source's active call; other numbers are inactive results; ! = not confirmed by another sample. A selection: hits, their analogues and other compounds. The true share with any hit is near 1.9%.

SMILES	M5 antag	M4 ag	CHRM4 antagonist	CHRM5 agonist	M5 PAM	CHRM4 PAM
C1CCC(C(CC2CCCCN2)C2CCCCC2)CC1 (stereo not drawn)	14	11	35*!	2	-17	-15
CC(C)CN(C(=O)COC(=O)c1ccc(Cl)nc1)c1c(N)n(Cc2ccccc2)c(=O)[nH]c1=O	-3	1	-5	1	9	0
Cn1nc(-c2ccc(C(=O)NCCO)cc2)c2ccccc2c1=O	12	1	-9	0	-1	4
COCCNC(=O)C(c1cccs1)N(C(=O)Cn1nnc2ccccc21)c1cccc(C)c1 (stereo not drawn)	-2	2	5	-3	3	0
COC(=O)CCc1c(C)c(C(=O)c2cccc(OC)c2OC)c2ccccn12	10	1	6	-1	2	4
O=C(NC(c1ccc(-c2ccccc2)cc1)c1cnccn1)C1CCN(CCCOc2ccccc2)CC1 (stereo not drawn)	4	36*	4	7	-6	-14
O=C(NC1CCCCC1)c1cccc2c1C(=O)c1ccc(-c3ccc(OC(F)(F)F)cc3)cc1S2(=O)=O	1	0	-14	1	2	8
COc1ccc(CN(C)C(=O)c2ccc(NS(=O)(=O)c3ccc(F)cc3)cc2)c(OC)c1	3	3	13	1	-9	-9
Cc1cc(NS(=O)(=O)c2ccc(NC(=O)COc3ccc(Cl)cc3Cl)cc2)no1	-2	1	-9	-5	3	10
CC(C)CCN1CC(C(=O)NCc2ccc(F)cc2)CC1=O (stereo not drawn)	10	0	1	-2	-3	-2
Cc1csc(NC(=O)C2CC(=O)N(c3ccc4c(c3)OCCO4)C2)n1 (stereo not drawn)	-1	3	-4	3	-6	-2
CCN(CC)c1ccc(S(=O)(=O)N2CCOCC2)cc1NC(=O)COC(=O)/C=C/c1ccccc1	20	19	10	-3	-37	-13
COc1ccc(C2CC(c3ccccc3)Nc3nc(NS(C)(=O)=O)nn32)cc1 (stereo not drawn)	4	1	-22	0	-2	3
OC1(c2cccs2)CN(c2ccc(Cl)cc2)C2=[N+]1CCCC2 (stereo not drawn)	29*	1	30*	-18	-32	-24
CCOc1ccc(N/C(=N/c2nc(C)cc(C)n2)NC(=O)CC)cc1	12	1	2	-2	0	-4
Cc1nc(-c2ccc(Cl)cc2)sc1C1(C)CC(c2cccc([N+](=O)[O-])c2)=NO1 (stereo not drawn)	6	1	-9	5	-10	4
COC(=O)c1ccccc1NC(=O)c1onc(C)c1Cl	2	-1	1	-2	4	2
O=C(NC1(C(F)(F)F)NC(=O)N(C2CCCCC2)C1=O)C1CC1 (stereo not drawn)	4	0	-1	-2	6	3
CCCCCCC[N+](CC)(CC)CCCCc1ccc(Cl)cc1	22	0	38*	-2	-18	-14
CCOC(=O)c1ccc(NC(=O)C2CCCN(S(=O)(=O)c3ccc(F)cc3)C2)cc1 (stereo not drawn)	32*	22	37*	0	-22	-31
CN(C)/C=C/c1onc(-c2c(F)cccc2Cl)c1C#N	10	0	0	3	28*	12
c1sc2[n+](c1C13CC4CC(CC(C4)C1)C3)CCS2	-2	0	34*	-9	-6	-12
COc1cc(Cl)cc2c1Sc1ccccc1/C2=C/CCN(C)C	36*	2	19	-12	-29	-14
Oc1ccc2sc(-c3ccccc3O)c(-c3ccc(OCCN4CCCCC4)cc3)c2c1	18	61*	43*	7	-8	-13
CC1(OC(=O)C2CCCC2)C(=O)C=C2C=C(c3ccsc3)N(CCCCO)C=C2C1=O (stereo not drawn)	7	1	-3	-1	3	-3
SMILES	M5 antag	M4 ag	CHRM4 antagonist	CHRM5 agonist	M5 PAM	CHRM4 PAM
COCc1ccc(C(=O)NC2CCCN(Cc3ccccc3F)C2)o1 (stereo not drawn)	-4	0	0	-4	-1	3
CCOC(=O)C1CCCN(C(=S)Nc2ccc(C)cc2C)C1 (stereo not drawn)	10	2	4	36*	-6	10
O=C(NCc1ccc(F)cc1)C1CC(=O)N(CCc2ccccc2)C1 (stereo not drawn)	6	3	15	0	19*	-3
CC(=O)c1c(C)[nH]c(C(=O)OCCCCN2C(=O)c3ccccc3C2=O)c1C	31*	22	10	9	-24	-15
CN(CC(=O)Nc1ccc(C#N)cc1)Cc1ccc(Cl)c(Cl)c1	0	6	43*	-9	-22	-17
CC1=CC2=NC(=O)/C(=C/c3coc4ccc(Cl)cc4c3=O)C(=N)N2O1	41*	45*	23	83*	-29	-14
O=C1NC[C@@H](Cc2cccc3ccccc23)N(CC2CCCCC2)C1=O	-17	1	-1	2	22*	7
O=c1c2cccnc2n(-c2ccccc2)n1Cc1c(Cl)cccc1Cl	12	1	-3	-2	-3	7
CC(Sc1ccsc1[N+](=O)[O-])C(=O)NCc1ccco1 (stereo not drawn)	1	1	5	1	12	23*
CSc1ccccc1NC(=O)CCc1ccccc1	6	0	-11	-7	7	22*
Cc1cccc(OCc2nc(C#N)c(N3CC(C)CC(C)C3)o2)c1 (stereo not drawn)	5	-1	-11	-1	-10	-4
O=C(OCCOc1cccc(Cl)c1)c1ccc(F)c(S(=O)(=O)N2CCOCC2)c1	5	7	15	2	-10	-6
CN(C)c1ccc(CN(C(=O)c2ccco2)C2CCS(=O)(=O)C2)cc1 (stereo not drawn)	-1	0	-4	-7	4	4
O=C(c1cc(C2CC2)nn1-c1ccccc1)N1CCN(S(=O)(=O)c2cccc(F)c2)CC1	-7	1	-13	-11	-6	7
O=[N+]([O-])c1cccc(COc2ccc(CN3CCOCC3)cc2)c1	10	5	-6	-3	-16	-10
CCCCn1c(=NC(=O)c2ccco2)c(C(=O)OCC)cc2c(=O)n3cccc(C)c3nc21	-12	5	-11	3	22*	8
CC(C)C[C@@H](CN1CCCC1CN1C(=S)NC[C@@H]1Cc1ccc(O)cc1)N1C[C@H](Cc2ccccc2)N(CC2CCCCC2)C1=S (stereo partly drawn)	-11	0	-17	2	-2	7
O=C1NN=C2CCCCCCC12 (stereo not drawn)	24	1	91*	-6	-34	-12
CC1CCCN(S(=O)(=O)c2ccc(Cl)s2)C1 (stereo not drawn)	6	-1	-22	-5	19*	1
